This experiment concerns RAW264.7. The experiment in a line: Inhibition of LPS-induced nitric oxide production in mouse RAW264.7 cells pretreated for 1 hr followed by LPS-stimulation and measured after 24 hrs by Griess assay. It is filed as functional, cell-based. Summed up: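 RAW 264.7 macrophages seeded at 0.9 × 10^5 cells/mL and grown 24 h; pretreated with compound 1 h, then stimulated with LPS (1 μg/mL) for 24 h. Accumulated nitrite in medium measured with Griess reagent as NO indicator. IC50 = concentration giving 50% decrease in NO production; means of three independent experiments. NIL (10 μM) as positive control; MTT viability assay run in parallel.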
For orientation: IC50 means the concentration needed to halve the response being measured. For `O=c1c(-c2ccc(O)cc2)coc2cc(O[C@@H]3O[C@H](CO)[C@@H](O)[C@H](O)[C@H]3O)cc(O)c12` [GENISTIN], the IC50 was greater than 1000 nM.
The value for `COc1cc(-c2coc3cc(O[C@@H]4O[C@H](CO)[C@@H](O)[C@H](O)[C@H]4O)cc(OC)c3c2=O)ccc1O` was greater than 1000 nM; that for `COc1cc(O[C@@H]2O[C@H](CO)[C@@H](O)[C@H](O)[C@H]2O)cc2occ(-c3ccc(O)cc3)c(=O)c12` was greater than 1000 nM; that for `O=c1c(-c2ccc(O)cc2)coc2cc(O[C@@H]3O[C@H](CO[C@@H]4O[C@H](CO[C@@H]5O[C@H](CO)[C@@H](O)[C@H](O)[C@H]5O)[C@@H](O)[C@H](O)[C@H]4O)[C@@H](O)[C@H](O)[C@H]3O)cc(O)c12` was greater than 1000 nM.
Under `COc1cc(O)cc2occ(-c3ccc(O)cc3)c(=O)c12` stands greater than 1000 nM; under `O=c1c(-c2ccc(O[C@@H]3O[C@H](CO)[C@@H](O)[C@H](O)[C@H]3O)cc2O)coc2cc(O[C@@H]3O[C@H](CO)[C@@H](O)[C@H](O)[C@H]3O)cc(O)c12`, 710 nM; under `COc1cc(O[C@@H]2O[C@H](CO)[C@@H](O)[C@H](O)[C@H]2O)cc2occ(-c3ccc(O)cc3O)c(=O)c12`, greater than 1000 nM.
The value for `COc1cc(-c2coc3cc(O)cc(OC)c3c2=O)ccc1O` was greater than 1000 nM; that for `NC(=O)NC1NC(=O)NC1=O` (stereo unspecified) [ALLANTOIN] was 500 nM; that for `O=c1c(-c2ccc(O)cc2O)coc2cc(O[C@@H]3O[C@H](CO[C@@H]4O[C@H](CO)[C@@H](O)[C@H](O)[C@H]4O)[C@@H](O)[C@H](O)[C@H]3O)cc(O)c12` was 600 nM.
As to `COc1cc(O)cc2occ(-c3ccc(O)cc3O)c(=O)c12`, the IC50 was determined as 600 nM.
The value for `O=c1c(-c2ccc(O[C@@H]3O[C@H](CO)[C@@H](O)[C@H](O)[C@H]3O)cc2O)coc2cc(O)cc(O)c12` was greater than 1000 nM; that for `O=c1c(-c2ccc(O)cc2)coc2cc(O[C@@H]3O[C@H](CO[C@@H]4O[C@H](CO)[C@@H](O)[C@H](O)[C@H]4O)[C@@H](O)[C@H](O)[C@H]3O)cc(O)c12` was greater than 1000 nM; that for `O=c1c2c(O)cc(O)cc2oc2oc3cc(O)ccc3c12` was greater than 1000 nM.
Under `COc1cc(O)cc2occ(-c3ccc(O[C@@H]4O[C@H](CO)[C@@H](O)[C@H](O)[C@H]4O)cc3O)c(=O)c12` stands 470 nM; under `O=c1c(-c2ccc(O)cc2)coc2cc(O)cc(O)c12` [GENISTEIN], greater than 1000 nM.
Under `COc1cc(O)cc2c1C(=O)[C@]1(O)c3ccc(O)cc3O[C@@H]1O2` stands 380 nM; under `O=c1c(-c2ccc(O)cc2O)coc2cc(O[C@@H]3O[C@H](CO)[C@@H](O)[C@H](O)[C@H]3O)cc(O)c12`, greater than 1000 nM.
On to `CC(=N)NCCCC[C@H](N)C(=O)O` [L-NIL], for which the IC50 is 1550 nM.
The value for `O=c1c(-c2ccc(O)cc2O)coc2cc(O)cc(O)c12` was greater than 1000 nM; that for `COc1cc(O[C@@H]2O[C@H](CO)[C@@H](O)[C@H](O)[C@H]2O)cc2occ(-c3ccc(O[C@@H]4O[C@H](CO)[C@@H](O)[C@H](O)[C@H]4O)cc3O)c(=O)c12` was 420 nM.

The values are drawn from ChEMBL document CHEMBL4145626, “Chemical Constituents of Apios americana Tubers and Their Inhibitory Activities on Nitric Oxide Production in Lipopolysaccharide-Stimulated RAW 264.7 Macrophages” (J Nat Prod, 2018).
